Data on ten molecules can be found in ChEMBL document CHEMBL4138262, “Antineoplastic Agents. 606. The Betulastatins” (2018).

In brackets after ≈: the same amount, converted by molar mass. Where only a bound is given, the exact number is not on record here.

Holding throughout (assay type): functional
Experiment [1] relates to MCF7. Briefly: Growth inhibition of human MCF7 cells after 48 hrs by SRB assay. Conditions: MCF7, 48 h. The method, boiled down:
(§1)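 Cells in RPMI1640 with 5% fetal bovine serum were seeded in 96-well plates and incubated 24 h before serial dilutions of compound were added. After 48 h, plates were TCA-fixed, stained with sulforhodamine B and read on a microplate reader. Five serial dilutions were tested, with optical density in duplicate per end point. GI50 was calculated from optical density as the concentration halving net protein increase.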
On the technique in general: Sulforhodamine B stains cellular protein and so reports cell mass.

Experiment [2] has as its system NCI-H460. Put plainly: Growth inhibition of human NCI-H460 cells after 48 hrs by SRB assay. Conditions: NCI-H460, 48 h. The method, boiled down: as §1
Experiment [3] deals with KM-20L2. Briefly: Growth inhibition of human KM20L2 cells after 48 hrs by SRB assay. Conditions: KM-20L2, 48 h. The method, boiled down: as §1
The subject of experiment [4] is DU-145. Briefly: Growth inhibition of human DU145 cells after 48 hrs by SRB assay. Conditions: DU-145, 48 h. The method, boiled down:
as §1

Experiment [5] deals with BXPC-3. Put plainly: Growth inhibition of human BxPC3 cells after 48 hrs by SRB assay. Conditions: BXPC-3, 48 h. The method, boiled down: as §1
In experiment [6] the test system is SF-268. Briefly: Growth inhibition of human SF268 cells after 48 hrs by SRB assay. Conditions: SF-268, 48 h. The method, boiled down:
as §1

Take `C=C(C)[C@@H]1CC[C@]2(CN)CC[C@]3(C)[C@H](CC[C@@H]4[C@@]5(C)CC[C@H](OC(C)=O)C(C)(C)[C@@H]5CC[C@]43C)[C@@H]12`: the 50% growth inhibitory concentration (GI50) – broadly, the concentration giving 50% growth inhibition – is 1.8 µg/mL (≈ 3.72 µM) in experiment [1]; 1.9 µg/mL (≈ 3.93 µM) in experiment [2]; 1.9 µg/mL (≈ 3.93 µM) in experiment [3]; 1.8 µg/mL (≈ 3.72 µM) in experiment [4]; 1.9 µg/mL (≈ 3.93 µM) in experiment [5]; 1.8 µg/mL (≈ 3.72 µM) in experiment [6].

In the case of `C=C(C)[C@@H]1CC[C@]2(/C=N/O)CC[C@]3(C)[C@H](CC[C@@H]4[C@@]5(C)CC[C@H](OC(C)=O)C(C)(C)[C@@H]5CC[C@]43C)[C@@H]12`, the GI50 in experiment [1] is 4.5 µg/mL (≈ 9.04 µM); in experiment [2] it was 4.1 µg/mL (≈ 8.24 µM); in experiment [3], 5.1 µg/mL (≈ 10.2 µM); in experiment [4], above 10 µg/mL; in experiment [5], 15.5 µg/mL (≈ 31.1 µM); in experiment [6], 13.2 µg/mL (≈ 26.5 µM).

For `C=C(C)[C@@H]1CC[C@]2(COC(C)=O)CC[C@]3(C)[C@H](CC[C@@H]4[C@@]5(C)CC[C@H](NC(=O)[C@H](C)[C@@H](OC)[C@@H]6CCCN6C(=O)C[C@@H](OC)[C@H]([C@@H](C)CC)N(C)C(=O)[C@@H](NC(=O)[C@H](C(C)C)N(C)C)C(C)C)C(C)(C)[C@@H]5CC[C@]43C)[C@@H]12`, the GI50 in experiment [1] was 4.1 µg/mL (≈ 3.85 µM); in experiment [2], above 10 µg/mL; in experiment [3], 7 µg/mL (≈ 6.58 µM); in experiment [4], 2.5 µg/mL (≈ 2.35 µM); in experiment [5] it was 10 µg/mL (≈ 9.39 µM); in experiment [6] it was 3.8 µg/mL (≈ 3.57 µM).

As for `CC[C@H](C)[C@@H]([C@@H](CC(=O)N1CCC[C@H]1[C@H](OC)[C@@H](C)C(=O)NCCN1C(=O)[C@]23CCC(C)(C)C1[C@@H]2[C@H]1CC[C@@H]2[C@@]4(C)CC[C@H](O)C(C)(C)[C@@H]4CC[C@@]2(C)[C@]1(C)CC3)OC)N(C)C(=O)[C@@H](NC(=O)[C@H](C(C)C)N(C)C)C(C)C`, the 50% growth inhibitory concentration (GI50) in experiment [1] was 0.21 µg/mL (≈ 0.195 µM); in experiment [2], 0.6 µg/mL (≈ 0.556 µM); in experiment [3], 0.22 µg/mL (≈ 0.204 µM); in experiment [4] it was 0.06 µg/mL (≈ 0.0556 µM); in experiment [5], 0.31 µg/mL (≈ 0.287 µM); in experiment [6] it was 0.09 µg/mL (≈ 0.0834 µM).

Consider `C=C(C)[C@@H]1CC[C@]2(CNC(=O)[C@H](C)[C@@H](OC)[C@@H]3CCCN3C(=O)C[C@@H](OC)[C@H]([C@@H](C)CC)N(C)C(=O)[C@@H](NC(=O)[C@H](C(C)C)N(C)C)C(C)C)CC[C@]3(C)[C@H](CC[C@@H]4[C@@]5(C)CC[C@H](O)C(C)(C)[C@@H]5CC[C@]43C)[C@@H]12`, for which the GI50 was 0.4 µg/mL (≈ 0.391 µM) in experiment [1]; above 1 µg/mL in experiment [2]; 0.31 µg/mL (≈ 0.303 µM) in experiment [3]; 0.4 µg/mL (≈ 0.391 µM) in experiment [4]; 0.6 µg/mL (≈ 0.587 µM) in experiment [5]; 0.3 µg/mL (≈ 0.293 µM) in experiment [6].

Regarding `C=C(CNC(=O)[C@H](C)[C@@H](OC)[C@@H]1CCCN1C(=O)C[C@@H](OC)[C@H]([C@@H](C)CC)N(C)C(=O)[C@@H](NC(=O)[C@H](C(C)C)N(C)C)C(C)C)[C@@H]1CC[C@]2(CO)CC[C@]3(C)[C@H](CC[C@@H]4[C@@]5(C)CC[C@H](O)C(C)(C)[C@@H]5CC[C@]43C)[C@@H]12`, the GI50 in experiment [1] was 0.08 µg/mL (≈ 0.077 µM); in experiment [2], 0.5 µg/mL (≈ 0.481 µM); in experiment [3] it was 0.09 µg/mL (≈ 0.0867 µM); in experiment [4] it was 0.04 µg/mL (≈ 0.0385 µM); in experiment [5], 0.4 µg/mL (≈ 0.385 µM); in experiment [6], 0.04 µg/mL (≈ 0.0385 µM).

As for `C=C(CN=[N+]=[N-])[C@@H]1CC[C@]2(COC(C)=O)CC[C@]3(C)[C@H](CC[C@@H]4[C@@]5(C)CC[C@H](OC(C)=O)C(C)(C)[C@@H]5CC[C@]43C)[C@@H]12`, the GI50 in experiment [1], in experiment [2], in experiment [3], in experiment [4], in experiment [5] and in experiment [6] was above 10 µg/mL in each case.

As to `C=C(CBr)[C@@H]1CC[C@]2(COC(C)=O)CC[C@]3(C)[C@H](CC[C@@H]4[C@@]5(C)CC[C@H](OC(C)=O)C(C)(C)[C@@H]5CC[C@]43C)[C@@H]12`, the GI50 in experiment [1], in experiment [2], in experiment [3], in experiment [4], in experiment [5] and in experiment [6] was above 10 µg/mL in each case.

For `C=C(C)[C@@H]1CC[C@]2(COC(C)=O)CC[C@]3(C)[C@H](CC[C@@H]4[C@@]5(C)CC[C@@H](N)C(C)(C)[C@@H]5CC[C@]43C)[C@@H]12`, the GI50 in experiment [1] is 2.1 µg/mL (≈ 4.34 µM); in experiment [2], 6 µg/mL (≈ 12.4 µM); in experiment [3] it was 3 µg/mL (≈ 6.2 µM); in experiment [4] it was 1.3 µg/mL (≈ 2.69 µM); in experiment [5], above 10 µg/mL; in experiment [6], 1.2 µg/mL (≈ 2.48 µM).

Consider `C=C(CNC(=O)[C@H](C)[C@@H](OC)[C@@H]1CCCN1C(=O)OC(C)(C)C)[C@@H]1CC[C@]2(CO)CC[C@]3(C)[C@H](CC[C@@H]4[C@@]5(C)CC[C@H](O)C(C)(C)[C@@H]5CC[C@]43C)[C@@H]12`, for which the GI50 is 9 µg/mL (≈ 12.4 µM) in experiment [1]; above 10 µg/mL in experiment [2]; above 10 µg/mL in experiment [3]; above 10 µg/mL in experiment [4]; above 10 µg/mL in experiment [5]; above 10 µg/mL in experiment [6].
